The results in this text go back to ChEMBL document CHEMBL1130340, “Semisynthetic derivatives of purpuromycin as potential topical agents for vaginal infections” (1997).

Values after ≈ are worked out from the molar mass of the structure shown.

Holding throughout (format): functional
The test system of test [1] is Cutibacterium acnes. Description: In vitro antimicrobial activity against Propionibacterium acnes ATCC 6919. In a few lines:
(§1)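 Anaerobe MIC by broth microdilution in Wilkins-Chalgren broth; inoculum 5 × 10^5 cfu/mL; 37 °C.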

In test [2] the test system is Candida albicans. Kind of test: In vitro antimicrobial activity against Candida albicans(24). The gist of the method: (§2)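 Candida: broth microdilution MIC in phosphate-buffered Yeast Nitrogen Base broth with glucose (1% w/v) and L-asparagine (0.15% w/v); inoculum about 10^4 cfu/mL; 37 °C, 20–24 h.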
Test [3] deals with Staphylococcus aureus. Description: In vitro antimicrobial activity against Staphylococcus aureus L1 65 30% bovine serum. In a few lines:
(§3)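 Broth microdilution MIC against S. aureus L165 in Iso-Sensitest broth, 37 °C, 20–24 h.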

Test [4] concerns Neisseria gonorrhoeae. Description: In vitro antimicrobial activity against Neisseria gonorrhoeae L997. The gist of the method:
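Broth microdilution MIC in GC Base broth plus 1% (v/v) IsoVitaleX; inoculum about 10^4 cfu/mL; 37 °C.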

The subject of test [5] is Escherichia coli. Description: In vitro antimicrobial activity against Escherichia coli L47. The gist of the method:
(§4)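 Broth microdilution MIC in Oxoid Iso-Sensitest broth; inoculum about 10^4 cfu/mL; 37 °C for 20–24 h.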

Test [6] concerns Staphylococcus haemolyticus. Description: In vitro antimicrobial activity against Staphylococcus haemolyticus L602. The gist of the method: as §4
Test [7] concerns Candida albicans. Description: In vitro antimicrobial activity against Candida albicans L145. The gist of the method: as §2
The subject of test [8] is Trichomonas vaginalis. Description: Antimicrobial activity against Trichomonas vaginalis. The gist of the method: (§5)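 Broth microdilution in Trichomonas Culture Medium Base plus 10% horse serum; about 10^5 cells/mL; 48 h at 37 °C under N2-CO2-H2; MIC read by microscopy for viable (motile) protozoa.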
For test [9], the system named is Staphylococcus aureus. Kind of test: In viro antimicrobial activity against Staphylococcus aureus L16510 x e+6 cfu/ml. The gist of the method:
as §3

Test [10] has as its system Haemophilus influenzae. Description: In vitro antimicrobial activity against Haemophilus influenza ATCC 19418. The gist of the method: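 Broth microdilution MIC in Brain Heart Infusion broth plus 1% (v/v) supplement C; inoculum about 10^4 cfu/mL; 37 °C.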
For test [11], the system named is Candida. Kind of test: Minimum inhibition concentration for 90% inhibition against Candida species. In a few lines:
as §2

Test [12] has as its system Enterococcus faecalis. Kind of test: In vitro antimicrobial activity against Enterococcus faecalis ATCC 7080. In a few lines: as §4
Test [13] deals with Candida tropicalis. Kind of test: In vitro antimicrobial activity against Candida tropicalis (2). In a few lines: as §2
Test [14] deals with Staphylococcus aureus. Description: In vitro antimicrobial activity against Staphylococcus aureus L165. In a few lines: as §4
The test system of test [15] is Streptococcus pyogenes. Kind of test: In vitro antimicrobial activity against Streptococcus pyogenes L49. In a few lines:
(§6)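 Streptococci: broth microdilution MIC in Todd Hewitt broth; inoculum about 10^4 cfu/mL; 37 °C, 20–24 h.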

The test system of test [16] is Bacteroides fragilis. Kind of test: In vitro antimicrobial activity against Bacteroides fragilis ATCC 25285. The gist of the method: as §1
Test [17] has as its system Gardnerella vaginalis. Kind of test: In vitro antimicrobial activity against Gardnerella vaginalis (MIC90). The gist of the method: (§7)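 Agar dilution MIC in Casman medium with 5% (v/v) whole and 0.15% (v/v) lysed rabbit blood; inoculum about 10^5 cfu; 48 h at 37 °C under N2-CO2-H2 (80:10:10).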
The test system of test [18] is Streptococcus pneumoniae. Kind of test: In vitro antimicrobial activity against Streptococcus pneumoniae L44. The gist of the method: as §6
Test [19] relates to Proteus vulgaris. Kind of test: In vitro antimicrobial activity against Proteus vulgaris ATCC881. The gist of the method: as §4
Test [20] deals with Pseudomonas aeruginosa. Description: In vitro antimicrobial activity against Pseudomonas aeruginosa ATCC 10145. In a few lines: as §4
The test system of test [21] is Gardnerella vaginalis. Description: In vitro antimicrobial activity against Gardnerella vaginalis (MIC50). In a few lines: as §7
In test [22] the test system is Staphylococcus epidermidis. Kind of test: In vitro antimicrobial activity against Staphylococcus epidermidis ATCC 12228. The gist of the method: as §4
In test [23] the test system is Candida. Description: Minimum inhibition concentration for 50% inhibition against Candida species. The gist of the method:
as §2

Test [24] relates to Staphylococcus aureus. Description: In viro antimicrobial activity against Staphylococcus aureus L165 10 x e+6 cfu/ml. The gist of the method: as §3
Test [25] relates to Staphylococcus aureus. Kind of test: In vitro antimicrobial activity against Staphylococcus aureus L165 30% bovine serum. The gist of the method:
as §3

In test [26] the test system is Candida albicans. Description: In vitro antimicrobial activity against Candida albicans (24). The gist of the method:
as §2

Test [27] relates to Nakaseomyces glabratus. Description: In vitro antimicrobial activity against Candida glabrata (1)1. In a few lines: as §2
The test system of test [28] is Trichomonas vaginalis. Description: In vitro antimicrobial activity against Trichomonas vaginalis. The gist of the method:
as §5

As usually defined, the MIC90 is the lowest concentration that inhibits either 90% of growth or 90% of the strains tested, depending on the study. A high value points to lower susceptibility. By MIC50 is commonly meant an inhibitory concentration at the 50% level, which refers to growth in some studies and to a panel of isolates in others. High values mean weaker potency, low ones greater potency. For the molecule `COC(=O)c1cc2cc3c(c(O)c2c(=O)o1)OC1(Cc2c(O)c4c(c(O)c2O1)C(=O)C(OC)=CC4=O)CC3O` (stereo unspecified), the MIC is 0.03 µg/mL (≈ 0.0557 µM) in [1]; 0.25 µg/mL (≈ 0.464 µM) in test [2]; 8 µg/mL (≈ 14.9 µM) in [3]; 0.06 µg/mL (≈ 0.111 µM) in [4]; 8 µg/mL (≈ 14.9 µM) in [5]; 0.03 µg/mL (≈ 0.0557 µM) in test [6]. Further, the MIC in test [7] was determined as 1 µg/mL (≈ 1.86 µM); in test [8] it was 8 µg/mL (≈ 14.9 µM); in test [9], 0.06 µg/mL (≈ 0.111 µM); in test [10] it was 0.03 µg/mL (≈ 0.0557 µM); in test [12] it was 0.06 µg/mL (≈ 0.111 µM); in [13] it was 128 µg/mL (≈ 238 µM). The MIC was 0.03 µg/mL (≈ 0.0557 µM) in test [14]; 0.25 µg/mL (≈ 0.464 µM) in [15]; 0.25 µg/mL (≈ 0.464 µM) in [16]; 0.06 µg/mL (≈ 0.111 µM) in [18]; 32 µg/mL (≈ 59.4 µM) in test [19]; greater than 128 µg/mL in [20]. In test [22], this molecule displayed an MIC of 0.03 µg/mL (≈ 0.0557 µM). Further, the MIC90 in test [11] stood at 2 µg/mL (≈ 3.71 µM); in test [17], 8 µg/mL (≈ 14.9 µM). The MIC50 came out at 8 µg/mL (≈ 14.9 µM) in test [21] and 1 µg/mL (≈ 1.86 µM) in test [23].
Regarding `COC(=O)c1cc2cc3c(c(O)c2c(=O)o1)OC1(CC2=C(O1)C(=O)c1c(O)c(NCCN)cc(O)c1C2=O)CC3O` (stereo unspecified), the MIC in [1] is 0.5 µg/mL (≈ 0.883 µM); in test [3], 8 µg/mL (≈ 14.1 µM); in test [4], 64 µg/mL (≈ 113 µM); in test [24], 1 µg/mL (≈ 1.77 µM); in test [5], greater than 128 µg/mL; in test [6], 1 µg/mL (≈ 1.77 µM). Also, the MIC in [7] was greater than 128 µg/mL; in test [10], 32 µg/mL (≈ 56.5 µM); in test [12], 2 µg/mL (≈ 3.53 µM); in test [14], 1 µg/mL (≈ 1.77 µM); in test [15] it was 2 µg/mL (≈ 3.53 µM); in [16], greater than 128 µg/mL. For the same molecule, the MIC in test [18] was 1 µg/mL (≈ 1.77 µM); in test [19], greater than 128 µg/mL; in [20], greater than 128 µg/mL; in [22], 1 µg/mL (≈ 1.77 µM).
`COC(=O)c1cc2cc3c(c(O)c2c(=O)o1)OC1(CC2=C(O1)C(=O)c1c(O)c(NCc4ccccc4)cc(O)c1C2=O)CC3O` (stereo unspecified): the MIC in test [4] is 0.25 µg/mL (≈ 0.407 µM); in test [24], 1 µg/mL (≈ 1.63 µM); in [5] it was greater than 128 µg/mL; in test [6], 0.13 µg/mL (≈ 0.212 µM); in [7] it was greater than 128 µg/mL; in test [10] it was 2 µg/mL (≈ 3.26 µM). The MIC is 4 µg/mL (≈ 6.52 µM) in test [12]; 0.5 µg/mL (≈ 0.815 µM) in test [14]; 1 µg/mL (≈ 1.63 µM) in test [15]; 0.06 µg/mL (≈ 0.0978 µM) in test [18]; greater than 128 µg/mL in [19]; greater than 128 µg/mL in test [20]. Further, the MIC in test [22] was determined as 0.13 µg/mL (≈ 0.212 µM); in [25], 32 µg/mL (≈ 52.2 µM).
Regarding `CCNc1cc(O)c2c(c1O)C(=O)C1=C(CC3(CC(O)c4cc5cc(C(=O)OC)oc(=O)c5c(O)c4O3)O1)C2=O` (stereo unspecified), the MIC is 0.06 µg/mL (≈ 0.109 µM) in test [1]; 1 µg/mL (≈ 1.81 µM) in test [3]; 0.06 µg/mL (≈ 0.109 µM) in test [4]; 0.06 µg/mL (≈ 0.109 µM) in test [24]; greater than 128 µg/mL in [5]; 0.25 µg/mL (≈ 0.453 µM) in test [26]. Also, the MIC in test [6] is 0.06 µg/mL (≈ 0.109 µM); in [7] it was 2 µg/mL (≈ 3.63 µM); in [10] it was 0.06 µg/mL (≈ 0.109 µM); in [12], 0.06 µg/mL (≈ 0.109 µM); in test [13] it was 64 µg/mL (≈ 116 µM); in test [14], 0.06 µg/mL (≈ 0.109 µM). Besides, the MIC in [27] is 32 µg/mL (≈ 58 µM); in test [15], 0.06 µg/mL (≈ 0.109 µM); in test [16], 0.06 µg/mL (≈ 0.109 µM); in test [18] it was 0.06 µg/mL (≈ 0.109 µM); in test [19], greater than 128 µg/mL; in test [28], 8 µg/mL (≈ 14.5 µM). The MIC is greater than 128 µg/mL in test [20] and 0.06 µg/mL (≈ 0.109 µM) in test [22]. Further, the values for the MIC90 in [11] and in test [17] were 4 µg/mL (≈ 7.25 µM) and 2 µg/mL (≈ 3.63 µM), respectively. Further, the MIC50 in [21] and in [23] was 2 µg/mL (≈ 3.63 µM) each time.
For the molecule `CNc1cc(O)c2c(c1O)C(=O)C1=C(CC3(CC(O)c4cc5cc(C(=O)OC)oc(=O)c5c(O)c4O3)O1)C2=O` (stereo unspecified), the MIC was 0.008 µg/mL (≈ 0.0149 µM) in test [1]; 0.25 µg/mL (≈ 0.465 µM) in test [3]; 0.06 µg/mL (≈ 0.112 µM) in test [4]; 0.06 µg/mL (≈ 0.112 µM) in test [24]; greater than 128 µg/mL in test [5]; 0.25 µg/mL (≈ 0.465 µM) in [26]. Moreover, the MIC in test [6] is 0.016 µg/mL (≈ 0.0298 µM); in [7] it was 2 µg/mL (≈ 3.72 µM); in test [10], 0.13 µg/mL (≈ 0.242 µM); in test [12] it was 0.03 µg/mL (≈ 0.0558 µM); in test [13] it was 64 µg/mL (≈ 119 µM); in [14], 0.016 µg/mL (≈ 0.0298 µM). For the same molecule, the MIC in test [27] was 128 µg/mL (≈ 238 µM); in [15], 0.03 µg/mL (≈ 0.0558 µM); in test [16], 0.03 µg/mL (≈ 0.0558 µM); in test [18] it was 0.016 µg/mL (≈ 0.0298 µM); in test [19], greater than 128 µg/mL; in [28], 1 µg/mL (≈ 1.86 µM). Also, the MIC is greater than 128 µg/mL in test [20] and 0.008 µg/mL (≈ 0.0149 µM) in test [22]. Besides, the MIC90 in [11] and in [17] was 2 µg/mL (≈ 3.72 µM) throughout. Besides, the results for the MIC50 in test [21] and in [23] were 1 µg/mL (≈ 1.86 µM) and 2 µg/mL (≈ 3.72 µM), respectively.
